Measured values reported in ChEMBL document CHEMBL1132583, “Design and synthesis of novel amphiphilic dendritic galactosides for selective targeting of liposomes to the hepatic asialoglycoprotein receptor” (J Med Chem, 1999).

Assays:
Type in all cases: functional, organism-based
Conditions in all cases: Microsome
Mus musculus [1] = organism: Mus musculus; assay: The percent recovery of the addedglycolipid (100 ug) with the liposomes in Mice at 10% w/w (n = 2)
How it was run: (§1)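 Glycolipid (0–50 μg; 5, 10 or 50% w/w) incubated with sonicated [3H]cholesteryl oleate-labeled egg PC liposomes (100 μg phospholipid) for 30 min at 37 °C. Incorporated and free glycolipid separated by FPLC on Superose-6 or Sephacryl S-1000, PBS pH 7.4 eluent, 50 μL/min. Galactose content of fractions measured by galactose oxidase assay. Recovery is given as percent of added glycolipid eluting with liposomes. Mean ± variation, n = 2.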

Mus musculus [2] = assay: Uptake by the liver liposomes upon intravenous injection in Mice at 50% w/w (n = 2)
How it was run: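 Optional asialofetuin preinjection (50 mg/kg) given 1 min before. Liver lobules and blood sampled over time. At 30 min, liver 3H is expressed as % injected dose, corrected for serum radioactivity. Mean ± variation of two experiments.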

Mus musculus [3] = organism: Mus musculus; assay: The percent recovery of the addedglycolipid (100 ug) with the liposomes in Mice at 50% w/w (n = 2); how it was run: as §1
Mus musculus [4] = organism: Mus musculus; assay: The percent recovery of the addedglycolipid (100 ug) with the liposomes in Mice at 5% w/w (n = 2); how it was run: as §1
Mus musculus [5] = organism: Mus musculus; assay: The percent recovery of the addedglycolipid (100 ug) with the liposomes in Mice at 5% w/w of the compound; how it was run: as §1

Row | SMILES | Recovery (Mus musculus [1]) [%] | Uptake (Mus musculus [2]) [%] | Recovery (Mus musculus [3]) [%] | Recovery (Mus musculus [4]) [%] | Recovery (Mus musculus [5]) [%]
1 | CCCCCCCC/C=C\CCCCCCCC(=O)O[C@H]1CC[C@@]2(C)C(CC[C@H]3[C@@H]4CC[C@H](C(C)CCC(=O)NCCCC(=O)NCC(=O)NC(COCCC(=O)NCCCNC(=O)CCCCO[C@@H]5O[C@H](CO)[C@H](O)[C@@H](O)[C@H]5O)(COCCC(=O)NCCCNC(=O)CCCCO[C@@H]5O[C@H](CO)[C@H](O)[C@@H](O)[C@H]5O)COCCC(=O)NCCCNC(=O)CCCCO[C@@H]5O[C@H](CO)[C@H](O)[C@@H](O)[C@H]5O)[C@@]4(C)CC[C@@H]32)C1 (stereo partly specified) | 96.5 | 83.5 | 59.4 | 100 | –
2 | CCCCCCCC/C=C\CCCCCCCC(=O)O[C@H]1CC[C@@]2(C)C(=CC[C@H]3[C@@H]4CC[C@H](C(C)C(=O)NCCCC(=O)NCC(=O)NC(COCCC(=O)NCCCNC(=O)CCCCO[C@@H]5O[C@H](CO)[C@H](O)[C@@H](O)[C@H]5O)(COCCC(=O)NCCCNC(=O)CCCCO[C@@H]5O[C@H](CO)[C@H](O)[C@@H](O)[C@H]5O)COCCC(=O)NCCCNC(=O)CCCCO[C@@H]5O[C@H](CO)[C@H](O)[C@@H](O)[C@H]5O)[C@@]4(C)CC[C@@H]32)C1 (stereo partly specified) | – | – | – | – | 100
3 | CCCCCCCC/C=C\CCCCCCCC(=O)O[C@H]1CC[C@@]2(C)C(=CC[C@H]3[C@@H]4CC[C@H](C(C)CCC(=O)NCCCC(=O)NCC(=O)NC(COCCC(=O)NCCCNC(=O)CCCCO[C@@H]5O[C@H](CO)[C@H](O)[C@@H](O)[C@H]5O)(COCCC(=O)NCCCNC(=O)CCCCO[C@@H]5O[C@H](CO)[C@H](O)[C@@H](O)[C@H]5O)COCCC(=O)NCCCNC(=O)CCCCO[C@@H]5O[C@H](CO)[C@H](O)[C@@H](O)[C@H]5O)[C@@]4(C)CC[C@@H]32)C1 (stereo partly specified) | – | – | – | – | 100
